Assay results as given in ChEMBL document CHEMBL4715736, “Identification of anticancer agents based on the thieno[2,3-b]pyridine and 1H-pyrazole molecular scaffolds” (2016).

What follows are molecules tested on KM12 (assay: Growth inhibition of human KM12 cells assessed as cell growth at 0.01 uM incubated for 48 hrs by sulforhodamine B assay relative to control). Conditions: read-out: Activity.
Type: functional

**Q.** How did the growth at 0.01 µM turn out when `Cc1cc(C)c(NC(=O)c2sc3nc4c(cc3c2N)CN(Cc2ccccc2)CC4)c(C)c1` was run?
**A.** 98%

These molecules were tested on UACC-62 (assay: Growth inhibition of human UACC-62 cells assessed as cell growth at 0.01 uM incubated for 48 hrs by sulforhodamine B assay relative to control). Conditions: read-out: Activity.
Type: functional

**Q.** Which growth at 0.01 µM does the source give for `Cc1cc(C)c(NC(=O)c2sc3nc4c(cc3c2N)CN(Cc2ccccc2)CC4)c(C)c1` here?
**A.** 101%

Each molecule was assayed on OVCAR-8 (assay: Growth inhibition of human OVCAR-8 cells assessed as cell growth at 0.01 uM incubated for 48 hrs by sulforhodamine B assay relative to control). Conditions: read-out: Activity.
Type: functional

**Q.** For `Cc1cc(C)c(NC(=O)c2sc3nc4c(cc3c2N)CN(Cc2ccccc2)CC4)c(C)c1`, which growth at 0.01 µM is on record?
**A.** 101%

Each molecule was assayed on 786-0 (assay: Growth inhibition of human 786-0 cells incubated for 48 hrs by sulforhodamine B assay). Conditions: not given.
Type: functional
Procedure, shortened: (§1)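 NCI Developmental Therapeutics Program NCI60 panel. Compounds that were active in the 10 µM one-dose screen went on to dose–response testing. Growth at each concentration is expressed relative to untreated control (100%). GI50 (concentration giving 50% of maximal inhibition of proliferation) and TGI (concentration giving total growth inhibition) were derived from the curves.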

**Q.** What does the source list for `Cc1cc(C)c(NC(=O)c2sc3nc4c(cc3c2N)CN(Cc2ccccc2)CC4)c(C)c1`?
**A.** GI50: 3.48 µM; TGI: > 100 µM

Same assay, conditions: read-out: LC50 (the source's name)

**Q.** How did the CC50 turn out when `Cc1cc(C)c(NC(=O)c2sc3nc4c(cc3c2N)CN(Cc2ccccc2)CC4)c(C)c1` was run?
**A.** > 100 µM

These molecules were tested on NCI-H226 (assay: Growth inhibition of human NCI-H226 cells assessed as cell growth at 100 uM incubated for 48 hrs by sulforhodamine B assay relative to control). Conditions: read-out: Activity.
Type: functional

**Q.** `Cc1cc(C)c(NC(=O)c2sc3nc4c(cc3c2N)CN(Cc2ccccc2)CC4)c(C)c1` was tested. Which growth at 100 µM did it give?
**A.** 20%

The molecules below were run on SW-620 (assay: Growth inhibition of human SW-620 cells assessed as cell growth at 1 uM incubated for 48 hrs by sulforhodamine B assay relative to control). Conditions: read-out: Activity.
Type: functional

**Q.** How did the growth at 1 µM turn out when `Cc1cc(C)c(NC(=O)c2sc3nc4c(cc3c2N)CN(Cc2ccccc2)CC4)c(C)c1` was run?
**A.** 76%

These molecules were tested on SN12C (assay: Growth inhibition of human SN12C cells assessed as cell growth at 0.01 uM incubated for 48 hrs by sulforhodamine B assay relative to control). Conditions: read-out: Activity.
Type: functional

**Q.** How did the growth at 0.01 µM turn out when `Cc1cc(C)c(NC(=O)c2sc3nc4c(cc3c2N)CN(Cc2ccccc2)CC4)c(C)c1` was run?
**A.** 104%

What follows are molecules tested on HCC 2998 (assay: Growth inhibition of human HCC 2998 cells assessed as cell growth at 0.01 uM incubated for 48 hrs by sulforhodamine B assay relative to control). Conditions: read-out: Activity.
Type: functional
Procedure, shortened: as §1

**Q.** Which growth at 0.01 µM does the source give for `Cc1cc(C)c(NC(=O)c2sc3nc4c(cc3c2N)CN(Cc2ccccc2)CC4)c(C)c1` here?
**A.** 105%

These molecules were tested on T47D (assay: Growth inhibition of human T47D cells assessed as cell growth at 100 uM incubated for 48 hrs by sulforhodamine B assay relative to control). Conditions: read-out: Activity.
Type: functional

**Q.** For `Cc1cc(C)c(NC(=O)c2sc3nc4c(cc3c2N)CN(Cc2ccccc2)CC4)c(C)c1`, which growth at 100 µM is on record?
**A.** 1%

The molecules below were run on CCRF-CEM (assay: Growth inhibition of human CCRF-CEM cells assessed as cell growth at 1 uM incubated for 48 hrs by sulforhodamine B assay relative to control). Conditions: read-out: Activity.
Type: functional
Procedure, shortened: as §1

**Q.** `Cc1cc(C)c(NC(=O)c2sc3nc4c(cc3c2N)CN(Cc2ccccc2)CC4)c(C)c1` was tested. Which growth at 1 µM did it give?
**A.** 88%

The molecules below were run on SF-539 (assay: Growth inhibition of human SF-539 cells assessed as cell growth at 0.01 uM incubated for 48 hrs by sulforhodamine B assay relative to control). Conditions: read-out: Activity.
Type: functional

**Q.** Which growth at 0.01 µM does the source give for `Cc1cc(C)c(NC(=O)c2sc3nc4c(cc3c2N)CN(Cc2ccccc2)CC4)c(C)c1` here?
**A.** 91%

These molecules were tested on DU-145 (assay: Growth inhibition of human DU-145 cells assessed as cell growth at 100 uM incubated for 48 hrs by sulforhodamine B assay relative to control). Conditions: read-out: Activity.
Type: functional
Procedure, shortened: as §1

**Q.** Which growth at 100 µM does the source give for `Cc1cc(C)c(NC(=O)c2sc3nc4c(cc3c2N)CN(Cc2ccccc2)CC4)c(C)c1` here?
**A.** -5%

What follows are molecules tested on OVCAR-3 (assay: Growth inhibition of human OVCAR-3 cells incubated for 48 hrs by sulforhodamine B assay). Conditions: not given.
Type: functional
Procedure, shortened: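 NCI DTP 60-line human tumour panel. Dose-response curves were run only for ligands active in the initial 10 µM screen. GI50 (concentration giving 50% of maximal inhibition of proliferation) and TGI (concentration giving total growth inhibition) were derived from these curves.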

**Q.** What does the source list for `Cc1cc(C)c(NC(=O)c2sc3nc4c(cc3c2N)CN(Cc2ccccc2)CC4)c(C)c1`?
**A.** GI50: 2.32 µM; TGI: 12.6 µM

Same assay, conditions: read-out: LC50 (the source's name)

**Q.** `Cc1cc(C)c(NC(=O)c2sc3nc4c(cc3c2N)CN(Cc2ccccc2)CC4)c(C)c1` was tested. Which CC50 did it give?
**A.** > 100 µM

The molecules below were run on PC-3 (assay: Growth inhibition of human PC-3 cells assessed as cell growth at 0.01 uM incubated for 48 hrs by sulforhodamine B assay relative to control). Conditions: read-out: Activity.
Type: functional

**Q.** How did the growth at 0.01 µM turn out when `Cc1cc(C)c(NC(=O)c2sc3nc4c(cc3c2N)CN(Cc2ccccc2)CC4)c(C)c1` was run?
**A.** 94%

These molecules were tested on KM12 (assay: Growth inhibition of human KM12 cells assessed as cell growth at 0.1 uM incubated for 48 hrs by sulforhodamine B assay relative to control). Conditions: read-out: Activity.
Type: functional

**Q.** Which growth at 0.1 µM does the source give for `Cc1cc(C)c(NC(=O)c2sc3nc4c(cc3c2N)CN(Cc2ccccc2)CC4)c(C)c1` here?
**A.** 103%

These molecules were tested on SK-MEL-5 (assay: Growth inhibition of human SK-MEL-5 cells assessed as cell growth at 1 uM incubated for 48 hrs by sulforhodamine B assay relative to control). Conditions: read-out: Activity.
Type: functional

**Q.** `Cc1cc(C)c(NC(=O)c2sc3nc4c(cc3c2N)CN(Cc2ccccc2)CC4)c(C)c1` was tested. Which growth at 1 µM did it give?
**A.** 59%

The molecules below were run on DU-145 (assay: Growth inhibition of human DU-145 cells assessed as cell growth at 1 uM incubated for 48 hrs by sulforhodamine B assay relative to control). Conditions: read-out: Activity.
Type: functional
Procedure, shortened: as §1

**Q.** With `Cc1cc(C)c(NC(=O)c2sc3nc4c(cc3c2N)CN(Cc2ccccc2)CC4)c(C)c1` as the molecule, how does the growth at 1 µM read?
**A.** 95%

These molecules were tested on SW-620 (assay: Growth inhibition of human SW-620 cells assessed as cell growth at 100 uM incubated for 48 hrs by sulforhodamine B assay relative to control). Conditions: read-out: Activity.
Type: functional

**Q.** Which growth at 100 µM does the source give for `Cc1cc(C)c(NC(=O)c2sc3nc4c(cc3c2N)CN(Cc2ccccc2)CC4)c(C)c1` here?
**A.** -43%
